Data from ChEMBL document CHEMBL3286113, “New potent antibacterial oxazolidinone (MRX-I) with an improved class safety profile” (J Med Chem, 2014).
≈ marks a conversion by molar mass, not a printed value.

Tests used:
[1] = Tmax in po dosed mouse; assay type: ADME, organism-based; settings: in vivo
[2] = Cmax in female rat at 5 mg/kg, po; assay type: ADME, organism-based; design: dose 5 mg/kg, route oral; settings: in vivo
Rattus norvegicus [3] = assay: Toxicity in female rat assessed as effect on hematocrit level at 100 mg/kg/day, po bid administered for 4 weeks (reference value: 39.08%); assay type: organism-based; design: route oral; settings: in vivo, 672 h
[4] = Tmax in human at 600 mg, po administered as single dose with meal measured on day 1; assay type: ADME, organism-based; settings: in vivo
How it was run: (§1)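 Randomized, double-blind, placebo-controlled multiple-dose study in 32 healthy subjects, half male and half female. Dosing was 600 or 800 mg orally with a meal, 28 doses over 15 days. A single dose was given on days 1 and 15 for full PK, with Q12h (BID) dosing on days 2−14.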

Staphylococcus aureus [5] = assay: Antibacterial activity against methicillin-sensitive Staphylococcus aureus ATCC 29213 in po dosed mouse thigh infection model; assay type: functional, organism-based; settings: Thigh muscle
How it was run: (§2)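 Mouse thigh infection with S. aureus ATCC29213 (MSSA), 10 animals per dosing group. Oral doses were 5, 10, 20, 40 and 80 mg/kg. The read-out was log CFU per thigh after treatment, and the reduction (ΔLogCFU/thigh) was reported.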

Staphylococcus aureus [6] = assay: Antibacterial activity against methicillin-sensitive Staphylococcus aureus ATCC 29213 in mouse thigh infection model assessed as reduction of log10 CFU per thigh at 10 mg/kg, po; assay type: functional; how it was run: as §2
[7] = Elimination half life in human at 900 mg, po administered as single dose at 30 mins post fat meal; assay type: ADME, organism-based; settings: in vivo, read-out: beta t1/2 (converted)
How it was run: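 Crossover study in 12 subjects (six of each sex). Each got a single oral 900 mg dose either fasted or 30 min after a fat-containing meal.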

[8] = test system: Staphylococcus saprophyticus; assay: Antibacterial activity against Staphylococcus saprophyticus; assay type: functional
[9] = Tmax in female rat at 15 mg/kg, po; assay type: ADME, organism-based; design: dose 15 mg/kg, route oral; settings: in vivo
How it was run: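 Male and female rats received single oral doses of 5, 15 or 45 mg/kg, with 5 mg/kg iv as a reference arm. Tmax was read from the plasma concentration–time profile for each gender.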

Staphylococcus aureus [10] = assay: Antibacterial activity against methicillin-resistant Staphylococcus aureus isolate 0612; assay type: functional
Rattus norvegicus [11] = assay: Toxicity in female rat assessed as effect on reticulocyte count at 200 to 300 mg/kg/day, po bid administered for 4 weeks (reference value: 1.48%); assay type: organism-based; design: route oral; settings: in vivo, 672 h
[12] = Cmax in female rat at 45 mg/kg, po; assay type: ADME, organism-based; design: dose 45 mg/kg, route oral; settings: in vivo
Cytochrome P450 2C19 = Cytochrome P450 2C19 (Homo sapiens, UniProt P33261); assay: Inhibition of CYP2C19 (unknown origin) at 1 to 200 uM; assay type: ADME
Streptococcus mitis = assay: Antibacterial activity against Streptococcus mitis; assay type: functional
[13] = Elimination half life in fasted human at 300 mg, po administered as single dose; assay type: ADME, organism-based; settings: in vivo, read-out: beta t1/2 (converted)
How it was run: (§3)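 Healthy volunteers (12; six of each sex) in a three-period Latin-square crossover. Each received single oral doses of 300, 600 and 900 mg under fasting conditions, with a 1-week washout between doses. Parameters from a noncompartmental model.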

[14] = AUC (0 to infinity) in human at 900 mg, po administered as single dose at 30 mins post fat meal; assay type: ADME, organism-based; design: dose 900 mg, time infinity, route oral; settings: plasma
How it was run: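 Crossover study in 12 subjects (6 of each gender). Each received a single oral 900 mg dose either fasting or 30 min after a fat-containing meal, and AUC0−inf was determined.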

Streptococcus pneumoniae [15] = assay: Antibacterial activity against penicillin-resistant Streptococcus pneumoniae isolate 0613; assay type: functional
Streptococcus pneumoniae [16] = assay: Bactericidal activity against penicillin-sensitive Streptococcus pneumoniae; assay type: functional
Staphylococcus aureus [17] = assay: Antibacterial activity against Staphylococcus aureus measured after 3 serial passages; assay type: functional
Rattus norvegicus [18] = assay: Toxicity in female rat assessed as effect on WBC count at 100 mg/kg/day, po bid administered for 4 weeks (reference value: 3.66 x 10^9/L); assay type: organism-based; design: route oral; settings: in vivo, 672 h
[19] = AUC (0 to t) in female rat at 15 mg/kg, po; assay type: ADME, organism-based; design: dose 15 mg/kg, route oral; settings: plasma
How it was run: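 Rat PK by gender, with single oral doses of 5, 15 and 45 mg/kg and an iv dose of 5 mg/kg. Tmax, Cmax, T1/2 and AUC0−t were reported per gender.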

Staphylococcus aureus [20] = assay: Antibacterial activity against Staphylococcus aureus measured after 4 serial passages; assay type: functional
Staphylococcus aureus [21] = assay: Antibacterial activity against methicillin-resistant Staphylococcus aureus isolate 0605 in po dosed mouse systemic infection model; assay type: functional; settings: isolate 0605, po
[22] = Toxicity in po dosed rat administered as bid for 4 weeks; assay type: organism-based; settings: in vivo
Staphylococcus aureus [23] = assay: Antibacterial activity against methicillin-sensitive Staphylococcus aureus ATCC 29213 in mouse thigh infection model assessed as reduction of log10 CFU per thigh at 20 mg/kg, po; assay type: functional; how it was run: as §2
[24] = Oral bioavailability in rat; assay type: ADME, organism-based; settings: in vivo
[25] = Clastogenicity in CHL cells assessed as induction of structural chromosomal aberration at 50 to 400 ug/mL measured over 6 hrs in presence of metabolic activation; assay type: toxicity, cell-based, Cricetulus griseus; settings: chinese hamster
How it was run: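 Chinese hamster lung cells scored for structural chromosome aberrations with or without metabolic activation. Exposure was 50–400 μg/mL over 6 h, or 25–200 μg/mL over 24 h.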

Canis familiaris = assay: Dose normalized AUC (0 to t) in po dosed dog; assay type: ADME, organism-based, Canis lupus familiaris; settings: in vivo
Enterococcus faecalis = assay: Antibacterial activity against vancomycin-resistant Enterococcus faecalis isolate EFL 4041 in po dosed mouse systemic infection model; assay type: functional; settings: isolate EFL 4041, po
Streptococcus agalactiae = assay: Antibacterial activity against Streptococcus agalactiae; assay type: functional
[26] = Elimination half life in fasted human at 900 mg, po administered as single dose; assay type: ADME, organism-based; settings: in vivo, read-out: beta t1/2 (converted); how it was run: as §3
Rattus norvegicus [27] = assay: Toxicity in female rat assessed as effect on hemoglobin level at 200 to 300 mg/kg/day, po bid administered for 4 weeks (reference value: 141.8 g/L); assay type: organism-based; design: route oral; settings: in vivo, 672 h
Staphylococcus = assay: Antibacterial activity against beta-lactamase-negative Staphylococcus; assay type: functional
[28] = AUC (0 to 24 hrs) in human at 800 mg, po administered as single dose with meal measured on day 15; assay type: ADME, organism-based; design: dose 800 mg, time < 24 hr, route oral; settings: plasma
How it was run: (§4)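 Randomized, double-blind, placebo-controlled multiple-dose study in 32 healthy subjects (half male, half female). Subjects took 28 oral doses of 600 or 800 mg over 15 days, each with a meal. A single dose was given on days 1 and 15 for full PK, and doses were given Q12h from day 2 to day 14. AUC0−24 was measured on days 1 and 15.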

[29] = Tmax in human at 800 mg, po administered as single dose with meal measured on day 15; assay type: ADME, organism-based; settings: in vivo; how it was run: as §1
[30] = AUC (0 to 24 hrs) in human at 600 mg, po administered as single dose with meal measured on day 15; assay type: ADME, organism-based; design: time < 24 hr, dose 600 mg, route oral; settings: plasma; how it was run: as §4
Staphylococcus aureus [31] = assay: Antibacterial activity against methicillin-sensitive Staphylococcus aureus ATCC 29213 in po dosed mouse systemic infection model; assay type: functional; settings: ATCC 29213, po
Staphylococcus aureus [32] = assay: Antibacterial activity against methicillin-resistant Staphylococcus aureus by agar dilution method; assay type: functional
How it was run: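 MIC determined by agar dilution across S. aureus/MRSA isolates; MIC90 is the concentration inhibiting 90% of strains tested.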

Cytochrome P450 2C19, sequence (P33261 whole entry): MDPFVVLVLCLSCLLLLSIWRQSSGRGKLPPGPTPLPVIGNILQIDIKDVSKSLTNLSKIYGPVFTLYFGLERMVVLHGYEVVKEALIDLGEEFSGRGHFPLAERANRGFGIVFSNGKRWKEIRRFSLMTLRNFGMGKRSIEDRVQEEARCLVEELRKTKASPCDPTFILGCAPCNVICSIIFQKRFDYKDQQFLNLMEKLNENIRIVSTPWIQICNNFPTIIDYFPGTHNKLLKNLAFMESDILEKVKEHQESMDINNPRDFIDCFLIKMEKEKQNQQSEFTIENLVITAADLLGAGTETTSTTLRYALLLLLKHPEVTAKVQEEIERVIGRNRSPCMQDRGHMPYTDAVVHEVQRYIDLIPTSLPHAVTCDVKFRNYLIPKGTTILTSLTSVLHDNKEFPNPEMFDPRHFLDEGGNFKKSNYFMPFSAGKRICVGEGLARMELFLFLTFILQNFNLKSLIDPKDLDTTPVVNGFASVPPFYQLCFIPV

O=C1C=CN(c2c(F)cc(N3C[C@H](CNc4ccon4)OC3=O)c(F)c2F)CC1 [CONTEZOLID]
Tmax [1]: 0.5 h | Cmax [2]: 9390 ng/mL | Activity (Rattus norvegicus [3]): 36.48% | Tmax [4]: 0.65 h | Activity (Staphylococcus aureus [5]): Dose-dependent effect | deltalog10CFU (Staphylococcus aureus [6]): 3.29 | half-life [7]: 2.7 h | MIC50 [8]: 0.5 µg/mL (≈ 1.22 µM) | MIC90 [8]: 1 µg/mL (≈ 2.45 µM) | Tmax [9]: 1.17 h | MIC (Staphylococcus aureus [10]): 2 µg/mL (≈ 4.9 µM) | Activity (Rattus norvegicus [11]): 1.26% | Cmax [12]: 50000 ng/mL | inhibition (INH) (Cytochrome P450 2C19): Not Active | MIC50 (Streptococcus mitis): 0.5 µg/mL (≈ 1.22 µM) | MIC90 (Streptococcus mitis): 1 µg/mL (≈ 2.45 µM) | half-life [13]: 2.18 h | AUC(0-inf) [14]: 141000 ng·h/mL | MIC (Streptococcus pneumoniae [15]): 2 µg/mL (≈ 4.9 µM) | MIC50 (Streptococcus pneumoniae [16]): 0.5 µg/mL (≈ 1.22 µM) | MIC90 (Streptococcus pneumoniae [16]): 0.5 µg/mL (≈ 1.22 µM) | MIC (Staphylococcus aureus [17]): 2 µg/mL (≈ 4.9 µM) | Activity (Rattus norvegicus [18]): 3.14 ×10⁹ /L | AUC(0-t) [19]: 64700 ng·h/mL | MIC (Staphylococcus aureus [20]): 2 µg/mL (≈ 4.9 µM) | ED50 (Staphylococcus aureus [21]): 12 mg/kg | NOAEL at 672 h [22]: 100 mg/kg/day | deltalog10CFU (Staphylococcus aureus [23]): 3.33 | bioavailability [24]: 109% | Activity [25]: Non-toxic | AUCt/dose (Canis familiaris): 1664 ng·h/mL/mg/kg | ED50 (Enterococcus faecalis): 6.2 mg/kg | MIC50 (Streptococcus agalactiae): 1 µg/mL (≈ 2.45 µM) | MIC90 (Streptococcus agalactiae): 1 µg/mL (≈ 2.45 µM) | half-life [26]: 4.9 h | Activity (Rattus norvegicus [27]): 117.6 g/L | MIC50 (Staphylococcus): 0.5 µg/mL (≈ 1.22 µM) | MIC90 (Staphylococcus): 0.5 µg/mL (≈ 1.22 µM) | AUC(0-t) at 24 h [28]: 90400 ng·h/mL | Tmax [29]: 0.57 h | AUC(0-t) at 24 h [30]: 72900 ng·h/mL | ED50 (Staphylococcus aureus [31]): 8 mg/kg | MIC50 (Staphylococcus aureus [32]): 0.5 µg/mL (≈ 1.22 µM) | MIC90 (Staphylococcus aureus [32]): 0.5 µg/mL (≈ 1.22 µM)
